Measured values of several laboratories.
Compare with care: the assays were run in different laboratories.

Compound	assay	test system	conditions	solubility
CC#Cc1cncc(-c2ccc3c(c2)[C@@]2(N=C(C)C(N)=N2)[C@]2(CC[C@H](OC)CC2)C3)c1	–	simulated gastric fluid	25 °C, acidic	> 10000 µg/mL
Cc1cccc(C(=O)Nc2cccc(NC(=O)c3ccccc3)c2)c1	–	PBS	pH 7.4	0.82 µM
Cc1cc(Nc2ccc(S(F)(F)(F)(F)F)cc2)n2nc(C(C)(F)F)nc2n1	nephelometry	aqueous buffer	pH 6.5	30 to 60 µM
COCCOCCOCc1n(Cc2ccc3ccccc3n2)c2ccccc2[n+]1Cc1ccc2ccccc2n1.[Cl-]	–	water	–	> 40000 µg/mL
O=C(c1ccccn1)N(Cc1cccs1)C1(C(=O)NC2CCCCC2)CCCCC1	–	aqueous buffer	pH 5	5.7 µg/mL
O=C(Nc1cc(F)c(F)c(F)c1)c1ccc(F)c(S(=O)(=O)NCc2cccc(B(O)O)c2)c1	–	aqueous buffer	pH 7	329 µg/mL
CN1CCN(C2=Nc3cc(Cl)ccc3Nc3ccccc32)CC1	–	FaSSIF	24 h, pH 7.4, 37 °C	350 µg/mL
CCOc1ccc2cc(-c3nn(C4CCCCCC4)c(N)c3C(N)=O)cnc2c1	–	PBS	pH 6.5, 25 °C	8.5 µM
CNC(=O)c1ccc(N(Cc2ccc(C3CCCCC3)cn2)C(=O)[C@H]2CCN2S(=O)(=O)c2c(F)c(F)c(F)c(F)c2F)cc1O	–	simulated gastric fluid	–	115 µg/mL
CCn1c(-c2nc3cc(C(=O)N4CCC[C@@H](N)C4)cc(OC)c3n2C)cc2cccnc21	–	aqueous buffer	–	396 µM
O=C(O)c1ccc(-c2ccc(-c3cc4ccc(O)cc4oc3=O)cc2)cc1	shake flask	PBS	36 h, pH 7.4	52.5 µM
Cc1ccc(Nc2nc(NCc3ccccc3)c3ccccc3n2)cc1F	–	aqueous buffer	pH 7.4	0.05 µg/mL
O=C(O)c1ccccc1O	–	PBS	pH 7.4	7700 µg/mL
Clc1cccc(Nc2nc(NCc3cccc(Br)c3)c3ccccc3n2)c1	–	aqueous buffer	pH 5	0.1 µg/mL
Nc1cccc(S(=O)(=O)N2CCCN(S(=O)(=O)c3ccc4c(c3)OCCO4)CC2)c1	–	aqueous buffer	–	29 µg/mL
CC(C)CC(=O)N1CCC[C@H](COc2cccc3c2C(N)=NS(=O)(=O)[N-]3)C1.[Na+]	–	water	–	235000 µM
Cc1nnc(CCCCCN)nn1.Cl	–	water	–	> 500000 µM
COc1cc(C(=O)O)cc(OC)c1O	–	water	72 h, 25 °C	7400 µM
COc1c(Cl)cccc1Nc1nc(NCc2ccccc2)c2ccccc2n1	–	aqueous buffer	pH 7.4	0.06 µg/mL
CC[C@H](C)[C@H](NC(=O)[C@H](Cc1ccccc1)NC(=O)[C@H](Cc1ccc(O)cc1)NC(=O)[C@@H]1CCCN1C(=O)[C@@H](N)Cc1ccc(O)cc1)C(=O)N1CCC[C@H]1C(=O)N[C@@H](CC(C)C)C(=O)NCC(=O)NCC(=O)NCC(=O)N[C@@H](CCC(=O)O)C(=O)N[C@H](C(=O)N[C@@H](CC(N)=O)C(=O)N[C@@H](CC(C)C)[C@@H](O)CC(=O)N[C@H](C(=O)N[C@@H](C)C(=O)N[C@@H](CCC(=O)O)C(=O)N1CCC[C@@H]1C(=O)N[C@@H](CCCCNC(=O)CCC(=O)O[C@H]1CC[C@@]2(C)C(=CC[C@H]3[C@@H]4CC[C@H]([C@H](C)CCCC(C)C)[C@@]4(C)CC[C@@H]32)C1)C(N)=O)C(C)C)C(C)C	–	aqueous buffer	pH 6.5	< 1 µg/mL
c1ccc(CNc2nc(N3CCOc4ccccc43)nc3ccccc23)cc1	–	aqueous buffer	pH 7.4	0.48 µg/mL
COc1cccc(OC)c1-c1nc(C(=O)N[C@@H](CC(C)C)C(=O)O)cn1-c1ccnc2cc(Cl)ccc12	–	aqueous buffer	pH 5	> 52 µg/mL
CC(C)C[C@H](NC(=O)[C@H](CCc1ccccc1)NC(=O)CN1CCOCC1)C(=O)N[C@@H](Cc1ccccc1)C(=O)N[C@@H](CC(C)C)C(=O)[C@@]1(C)CO1	–	PBS	24 h, pH 7.4, 37 °C	1.56 µM
CCOc1ccc2cc(-c3nn(C(C)C)c(N)c3C(N)=O)cnc2c1	–	PBS	pH 6.5, 25 °C	99 µM
Cl.Clc1ccc2c(nc(N3CCNCC3)n2Cc2ccccc2)c1-c1ccncc1	shake flask	aqueous buffer	20 h, pH 6.5, 25 °C	200 µM
CC(C)C[C@H](NC(=O)[C@H](Cc1ccccc1)NC(=O)c1cnccn1)B(O)O	nephelometry	aqueous buffer	pH 6.8	50 µM
COCCc1nc2nc(C)cc(Nc3ccc(C(F)(F)F)cc3)n2n1	nephelometry	aqueous buffer	pH 6.5	71 to 140 µM
COCc1nn(Cc2ccc(Cn3ccccc3=O)cc2)cc1C(=O)NCc1c(F)ccc(OC)c1F	–	FaSSIF	4 h, pH 1.6	9 µg/mL

Compound	assay	test system	conditions	solubility
NCC1CCN(c2nccc3[nH]c(-c4cccc(OC(F)(F)F)c4)nc23)CC1	shake flask	aqueous buffer	pH 6.5	> 200 µM
CCCCCCCCN1CCCC1=O	–	PBS	48 h, pH 7.4, 25 °C	4800 µM
COc1cccc2c(NCc3ccccc3)nc(NCc3ccccc3)nc12	–	aqueous buffer	pH 6.2	1 µg/mL
COC(=O)c1ccc(N)cc1	–	PBS	pH 7.4	1800 µg/mL
CS(=O)(=O)N1CCN(Cc2cc3nc(-c4cccc5[nH]ncc45)nc(N4CCOCC4)c3s2)CC1	–	FaSSIF	–	1 µg/mL
COc1ccc2cc(-c3nn(C(C)(C)C)c(N)c3C(N)=O)cnc2c1	–	PBS	pH 6.5, 25 °C	> 100 µM
COc1cccc2c(NCc3ccccc3)nc(-n3c(=O)oc4ccccc43)nc12	–	aqueous buffer	pH 7.4	< 0.01 µg/mL
CCCCCCN1CCCC1=O	–	PBS	48 h, pH 7.4, 25 °C	79000 µM
Cc1ccc(F)cc1Nc1nc(NCc2ccccc2)c2ccccc2n1	–	aqueous buffer	pH 6.2	0.07 µg/mL
CCC(F)(F)c1nc2nc(C)cc(Nc3ccc(S(F)(F)(F)(F)F)cc3)n2n1	nephelometry	aqueous buffer	pH 6.5	15 to 30 µM
Clc1ccc2c(c1)nc(C1CCNCC1)n2Cc1ccccc1	shake flask	aqueous buffer	20 h, pH 6.5, 25 °C	125 µM
COC(=O)[C@H]1[C@H]2C[C@@H]3c4[nH]c5cc(OC)ccc5c4CCN3C[C@H]2C[C@@H](OC(=O)c2cc(OC)c(OC)c(OC)c2)[C@@H]1OC	shake flask	PBS	24 h, pH 6.5, 25 °C	< 5 µM
COc1cccc(OC)c1-c1nc(C(=O)N[C@@H](CC(C)C)C(=O)O)cn1-c1cccc2ccccc12	–	aqueous buffer	pH 6.2	> 145 µg/mL
O=C(Nc1ccc(S(=O)(=O)N2CCC(Cl)CC2)cc1)c1ccc([N+](=O)[O-])o1	–	aqueous buffer	pH 7.4	9.7 µM
Fc1ccc(-c2nc3c(N4CCCN(CC5CC5)CC4)nccc3[nH]2)cc1F	shake flask	aqueous buffer	pH 6.5	> 200 µM
Cl.c1ccc(Cn2c(N3CCNCC3)nc3cc(-c4ccccc4)ccc32)cc1	shake flask	aqueous buffer	20 h, pH 6.5, 25 °C	25 µM
Fc1ccc(-c2nc3c(N4CCN5CCC4CC5)nccc3[nH]2)cc1F	shake flask	aqueous buffer	pH 6.5	> 200 µM
CCCn1nc(C(=O)N2CCCCC2)c2c1CCC(N1CCc3ccccc3C1)C2 (stereo not shown)	–	PBS	16 h, pH 7.4	713 µM
N=C(N)NCc1ccc(NC(=O)C23CCC(C(=O)Nc4ccc(C5=CCN(C(=N)N)CC5)cc4)(CC2)CC3)cc1	shake flask	aqueous buffer	pH 7.4	46 µg/mL
Cc1ccc(S(=O)(=O)NCc2ccc(C(=O)NCCN(Cc3ccccc3)C(C)C)cc2)cc1	–	aqueous buffer	pH 7.4	0.79 µg/mL
N=C(N)NCc1ccc(NC(=O)c2ccc(C(=O)Nc3ccc(C4=CCN(C(=N)N)CC4)cc3)cc2)cc1	shake flask	aqueous buffer	pH 7.4	171 µg/mL
OCCOc1cccc2c(NCc3ccccc3)nc(N3CCOc4ccccc43)nc12	–	aqueous buffer	pH 7.4	0.43 µg/mL
Cc1cc(Nc2ccc(S(F)(F)(F)(F)F)cc2)n2nc(C3CC3)nc2n1	nephelometry	aqueous buffer	pH 6.5	16 to 32 µM
Brc1ccc2c(c1)nc(N1CCNCC1)n2Cc1ccccc1	shake flask	aqueous buffer	20 h, pH 6.5, 25 °C	105 µM
CNc1nc2ccccc2n2c(-c3cccc(OC)c3)cnc12	HPLC	ethanol	–	500 µg/mL
O=C(Nc1ccc(C(F)(F)F)cc1)N1CCC(Cc2cccc(Oc3ccc(C(F)(F)F)cn3)c2)CC1	–	water	48 h, 37 °C	0.0016 µM
CC(C)(C)n1nc(-c2cnc3cc(OCC4CC4)ccc3c2)c(C(N)=O)c1N	–	PBS	pH 6.5, 25 °C	26.8 µM
